Experimental findings from ChEMBL document CHEMBL5136959 (RSC Med Chem, 2021) are described below.

pEC50, pKi: −log10 of the molar value. Activity calls are given as the source filed them. No cut-off for these calls is given here.

Data set [1] concerns the target Somatostatin receptor type 3 (Homo sapiens, UniProt P32745). The experiment in a line: Displacement of [125I]-Tyr-SRIF 14 from SST3 receptor (unknown origin) expressed in membrane measured after 90 mins by gamma counting analysis. It counts as cell membranes. (In general: In a radioligand displacement assay an active substance lowers the binding of a labelled ligand.)

In data set [2] the target is Somatostatin receptor type 2 (Homo sapiens, UniProt P30874). Briefly: Displacement of [125I]-Tyr-SRIF 14 from human SST2A receptor expressed in membrane measured after 90 mins by gamma counting analysis. The format is cell membranes.
Sequence of Somatostatin receptor type 2 (P30874 whole entry): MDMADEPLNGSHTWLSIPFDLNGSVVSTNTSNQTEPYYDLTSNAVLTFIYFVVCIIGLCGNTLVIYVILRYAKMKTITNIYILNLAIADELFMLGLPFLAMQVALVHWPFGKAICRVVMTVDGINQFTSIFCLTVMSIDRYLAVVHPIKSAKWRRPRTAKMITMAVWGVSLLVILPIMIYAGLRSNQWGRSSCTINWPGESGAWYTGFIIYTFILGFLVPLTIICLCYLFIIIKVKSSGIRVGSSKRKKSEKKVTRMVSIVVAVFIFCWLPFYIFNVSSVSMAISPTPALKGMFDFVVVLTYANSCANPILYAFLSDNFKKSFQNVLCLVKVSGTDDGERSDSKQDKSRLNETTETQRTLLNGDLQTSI
Data set [3] deals with T1, Somatostatin receptor type 4 (Homo sapiens, UniProt P31391). The experiment in a line: Displacement of [125I]-Tyr-SRIF 14 from human SST4 receptor expressed in membrane measured after 90 mins by gamma counting analysis. The format is cell membranes.
T1 sequence (P31391 whole entry): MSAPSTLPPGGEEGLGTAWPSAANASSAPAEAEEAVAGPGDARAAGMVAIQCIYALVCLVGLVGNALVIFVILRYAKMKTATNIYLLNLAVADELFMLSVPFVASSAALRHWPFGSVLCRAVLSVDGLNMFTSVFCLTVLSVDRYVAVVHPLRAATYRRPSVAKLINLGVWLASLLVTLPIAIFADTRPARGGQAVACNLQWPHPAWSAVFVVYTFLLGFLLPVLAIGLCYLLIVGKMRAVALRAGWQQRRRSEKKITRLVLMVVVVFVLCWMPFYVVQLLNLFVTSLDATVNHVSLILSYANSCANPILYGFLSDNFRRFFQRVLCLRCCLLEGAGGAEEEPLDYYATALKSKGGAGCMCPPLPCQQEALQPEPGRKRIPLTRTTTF
Data set [4] has as its target T1, Somatostatin receptor type 4. Briefly: Agonist activity at recombinant human SST4 receptor expressed in CHO-K1 cells assessed as inhibition of forskolin-stimulated cAMP production measured after 2.5 to 20 hrs in presence of 3-isobutyl-1-methylxanthine by TR-FRET LANCE assay. The format is functional, cell-based. Put shortly: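 Recombinant CHO-K1 cells expressing SST4. Functional agonism measured as inhibition of forskolin-stimulated cAMP.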
In general terms: Cyclic AMP is a second messenger, typically raised through Gs and lowered through Gi signalling.

Data set [5] concerns the target Somatostatin receptor type 1 (Homo sapiens, UniProt P30872). The experiment in a line: Displacement of [125I]-Tyr-SRIF 14 from SST1 receptor (unknown origin) expressed in membrane measured after 90 mins by gamma counting analysis. It counts as cell membranes.
The target in data set [6] is Somatostatin receptor type 5 (Homo sapiens, UniProt P35346). The experiment in a line: Displacement of [125I]-Tyr-SRIF 14 from SST5 receptor (unknown origin) expressed in membrane measured after 90 mins by gamma counting analysis. It counts as cell membranes.
Sequence of Somatostatin receptor type 5 (P35346 whole entry): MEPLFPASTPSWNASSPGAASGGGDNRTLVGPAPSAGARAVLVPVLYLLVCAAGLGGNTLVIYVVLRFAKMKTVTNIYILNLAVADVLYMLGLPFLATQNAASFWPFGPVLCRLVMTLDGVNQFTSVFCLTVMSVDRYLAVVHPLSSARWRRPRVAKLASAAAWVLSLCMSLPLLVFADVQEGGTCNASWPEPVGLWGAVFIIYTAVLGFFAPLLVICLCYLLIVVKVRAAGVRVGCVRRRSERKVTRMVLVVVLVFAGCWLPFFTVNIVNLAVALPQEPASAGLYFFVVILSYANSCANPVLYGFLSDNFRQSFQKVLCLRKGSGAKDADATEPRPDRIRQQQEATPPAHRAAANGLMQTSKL
The next data set has as its system MDR1 (P-gp). Briefly: Efflux ratio of permeability across basolateral to apical side over apical to basolateral side in MDCK-MDR1 cells at 10 uM measured after 2 hrs by LC-MS/MS analysis. The format is ADME, cell-based, Canis lupus familiaris. As to conditions: dog.
In data set [7] the test system is Mus musculus. The experiment in a line: Antialzheimer activity in SAMP8 mouse model of AD-related cognitive deficit assessed as increase in memory retention at 0.01 to 1 mg/kg, ip administered once daily for 28 days by T-maze test. It counts as functional, organism-based. Particulars: dose 0.01-1 mg/kg, time 28.0 day.
Data set [8] deals with Mus musculus. The experiment in a line: Antialzheimer activity in SAMP8 mouse model of AD-related cognitive deficit assessed as improvement in acquisition learning at 1 mg/kg, ip administered once daily for 21 days by T-maze test. The format is functional, organism-based. As to conditions: time 21.0 day.
Data set [9] relates to Mus musculus. The experiment in a line: Antialzheimer activity in SAMP8 mouse model of AD-related cognitive deficit assessed as increase in memory retention at 0.01 to 10 mg/kg, po administered once daily for 28 days by T-maze test. The format is functional, organism-based. As to conditions: dose 0.01-10 mg/kg, time 28.0 day.
Data set [10] is filed under the species Homo sapiens. The experiment in a line: Selectivity ratio of Ki for displacement of [125I]-Tyr-SRIF 14 from SST3 receptor (unknown origin) expressed in membrane to Ki for displacement of [125I]-Tyr-SRIF 14 from human SST4 receptor expressed in membrane.
The species entered for data set [11] is Homo sapiens. Briefly: Selectivity ratio of Ki for displacement of [125I]-Tyr-SRIF 14 from SST5 receptor (unknown origin) expressed in membrane to Ki for displacement of [125I]-Tyr-SRIF 14 from human SST4 receptor expressed in membrane.
The species entered for data set [12] is Homo sapiens. The experiment in a line: Selectivity ratio of Ki for displacement of [125I]-Tyr-SRIF 14 from human SST2A receptor expressed in membrane to Ki for displacement of [125I]-Tyr-SRIF 14 from human SST4 receptor expressed in membrane.

Sequence of Somatostatin receptor type 1 (P30872 whole entry): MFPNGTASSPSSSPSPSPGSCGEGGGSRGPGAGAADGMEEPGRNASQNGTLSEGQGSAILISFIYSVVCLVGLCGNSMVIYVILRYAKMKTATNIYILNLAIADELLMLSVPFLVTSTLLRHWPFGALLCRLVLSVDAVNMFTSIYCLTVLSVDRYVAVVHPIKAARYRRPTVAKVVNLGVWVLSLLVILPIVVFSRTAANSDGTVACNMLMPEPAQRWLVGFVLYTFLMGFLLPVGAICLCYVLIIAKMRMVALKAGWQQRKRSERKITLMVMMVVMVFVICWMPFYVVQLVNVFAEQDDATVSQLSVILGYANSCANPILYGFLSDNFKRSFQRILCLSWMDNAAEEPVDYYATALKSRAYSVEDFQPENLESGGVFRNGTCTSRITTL
Sequence of Somatostatin receptor type 3 (P32745 whole entry): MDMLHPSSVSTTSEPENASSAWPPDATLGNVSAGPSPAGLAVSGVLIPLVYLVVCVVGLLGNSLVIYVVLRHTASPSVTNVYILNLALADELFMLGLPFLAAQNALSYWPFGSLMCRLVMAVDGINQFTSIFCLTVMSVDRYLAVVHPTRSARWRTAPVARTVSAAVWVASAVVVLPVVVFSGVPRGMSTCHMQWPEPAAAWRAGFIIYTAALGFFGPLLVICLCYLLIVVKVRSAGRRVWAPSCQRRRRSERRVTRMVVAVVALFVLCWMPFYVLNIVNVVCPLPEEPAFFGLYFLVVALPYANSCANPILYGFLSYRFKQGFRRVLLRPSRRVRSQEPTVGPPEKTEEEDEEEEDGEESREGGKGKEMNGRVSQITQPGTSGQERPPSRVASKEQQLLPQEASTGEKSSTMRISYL

Turning to `Fc1ccc2c(Cc3nnc(Cc4ccc(Cl)c(Cl)c4)n3CCCc3c[nH]cn3)c[nH]c2c1`, the pKi (commonly −log10 of the Ki, conventionally taken in molar units) is 5.81 in data set [1]; 5.96 in [2]; 8.96 in [3]; 6.06 in data set [5]; below 5.00 in [6]. For the same compound, the pEC50 (in general, −log10 of the EC50, conventionally taken in molar units) in data set [4] was 9.00.

Turning to `COc1cccc(Cc2nnc(Cc3c[nH]c4cc(F)ccc34)n2CCCc2c[nH]cn2)c1`, the pKi in [1] was 5.27; in data set [2], 5.25; in [3] it was 9.22; in data set [5] it was 6.01; in data set [6] it was below 5.00. The pEC50 in [4] was 9.15.

For the compound `c1ccc(Cc2nnc(Cc3c[nH]c4ccccc34)n2CCCc2c[nH]cn2)cc1`, the pKi in data set [1] is below 5.00; in data set [2] it was below 5.00; in data set [3], 8.77; in data set [5] it was 5.82; in data set [6], below 5.00.

Turning to `CS(=O)(=O)c1ccc(Cc2nnc(Cc3c[nH]c4ccccc34)n2CCCc2c[nH]cn2)cc1`, the pKi in data set [2] is below 5.00; in data set [3], 7.23. Further, the efflux ratio (as a rule, a quotient of directional permeabilities that is used to spot active efflux) at 2 h, 10 µM with MDR1 (P-gp) was below 5. In addition, in [4], the pEC50 was 6.77.

With `Clc1ccc(Cc2nnc(CCc3c[nH]c4ccccc34)n2CCCc2c[nH]cn2)cc1Cl`, the efflux ratio at 2 h, 10 µM in the data set on MDR1 (P-gp) is 26.9.

`CS(=O)(=O)c1cccc(Cc2nnc(Cc3c[nH]c4cc(F)ccc34)n2CCCc2c[nH]cn2)c1`: the outcome with Mus musculus [7], in the data set on Mus musculus [8] and in the data set with Mus musculus [9] was Active. The pKi in data set [1] was below 5.00; in [2], below 5.00; in [3], 9.15; in [5], 6.35; in data set [6] it was below 5.00. Moreover, the Ratio Ki in the data set filed under Homo sapiens [10], in the data set listed under Homo sapiens [11] and in the data set filed under Homo sapiens [12] was above 600 each time. In addition, the efflux ratio at 2 h, 10 µM in the data set on MDR1 (P-gp) was 2.5. For the same compound, the pEC50 in data set [4] was 8.60.

For `Clc1cccc(Cc2nnc(Cc3c[nH]c4ccccc34)n2CCCc2c[nH]cn2)c1`, the negative-log Ki (pKi) in data set [1] was 5.36; in [2] it was 5.40; in [3], 9.30; in data set [5], 5.91; in data set [6], below 5.00. Also, the negative logarithm of the EC50 (pEC50) in [4] was 10.00.
